C8 TRAIL sens – caspase-8 TRAIL sensitization; NB7+C8 cells + TRAIL, ATPlite viability luminescence; inhibition (viability loss, TRAIL sensitization), % at 10 µM; 360,000 compounds, 1% hits; AID 624354;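 active means compounds causing at least 50% loss of cell viability in the single-dose screen, relative to plate controls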
PPC-1+TRAIL kill – kills PPC-1 cancer cells in the presence of TRAIL. PPC-1 cells + TRAIL, ATPLite viability luminescence. cell killing (% activity), % at 4 µM or 5 µM. 220,000 compounds, 0.41% hits. AID 1443;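 active means cell killing above 50% in the first pass at 4 µM, then a duplicate retest at 5 µM averaging 50% or more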
HSP90 inh – HSP90 refolding inhibition in rabbit reticulocyte lysate | luciferase refolding luminescence, 3 h | inhibition, % at 5.6 µM | 290,000 compounds, 0.91% hits;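 active means inhibition above the screen-wide mean plus 3 SD, computed separately per campaign, cut at about 16% in these data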;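 further: inhibitors lower the luminescence because luciferase stays unfolded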
STAT3 activator – increases IL-6 driven STAT3 reporter signal; U3A cells, IL-6 STAT3-luciferase reporter, luminescence; 100% = signal with IL-6 EC80 alone; activation (% of control), % at 5.6 µM; 190,000 compounds, 0.91% hits;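 active means activation above the screen-wide mean of compound activation plus 3 SD, cut at about 130% in these data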
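Material: STAT3-luciferase reporter U3A cells; Probe or stimulus: IL-6 (33 ng/mL); Incubation: compound pre-incubation 1 h before IL-6, then 6 h stimulation at 37 °C; Technique: luminescence from STAT3-driven luciferase reporter; Evaluation: % activation versus median of IL-6-stimulated wells; Controls: IL-6-only high control.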
STAT1 inh – reduces IFN-gamma driven STAT1 reporter signal; inhibition, % at 5.5 µM; NIH 3T3 STAT1-luciferase reporter, luminescence; 200,000 compounds, 0.35% hits;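 active means inhibition above a set limit, the mean inhibition across all tested compounds plus 3 SD, cut at about 34% in these data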
STAT3 inh-1 – STAT3 signaling inhibition. 190,000 compounds, 0.89% hits. U3A cells, IL-6 STAT3-luciferase reporter, luminescence; host cell line lacks STAT1. inhibition, % at 5.5 µM;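 active means inhibition above the mean inhibition across all screened compounds plus 3 SD, cut at about 44% in these data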
STAT3 inh-2 – STAT3 inhibition, confirmation assay; shares compounds with STAT3 inh-1; U3A cells, IL-6 STAT3 luciferase reporter, luminescence; cell line lacks STAT1; inhibition, % at 5.7 µM; 1,200 compounds, 45% hits; AID 1265;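 active means inhibition above the hit cutoff computed for the primary STAT3 screen, cut at about 44% in these data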
NFkB inh 2 – inhibits NF-kappaB, counter-screen to STAT3 inhibitors. inhibition, % at 5.7 µM. shares compounds with STAT3 inh-1. 1,200 compounds, 36% hits. HEK293T NF-kB luciferase reporter, TNF-alpha induced;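 active means inhibition above the mean of solvent-only control wells plus 3 SD, cutoff set per campaign, cut at about 13% in these data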
STAT1 inh 2 – STAT1 inhibition in STAT3 inhibitor counter-screen | inhibition, % at 5.7 µM | 1,200 compounds, 27% hits | AID 1317 | NIH 3T3 STAT1-luciferase reporter, IFN-gamma induced, luminescence | shares compounds with STAT3 inh-1;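 active means inhibition above the mean plus 3 SD of solvent-only control wells, limit set per screening run, cut at about 16% in these data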
PPC1 cytotox – kills PPC-1 cells; 1,200 compounds, 50% hits; AID 1447; cytotoxicity, % at 5 µM; shares compounds with PPC-1+TRAIL kill; PPC-1 viability, ATPlite luminescence, overnight;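 active means reconfirmed compounds whose average cytotoxicity reaches 50% or more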
Of the large screens only hits and unclear results are named; the others gave an inactive call (follow-up assays come after a bar, where shown). An excerpt weighted towards active compounds, which were near 2.3% of everything screened.

COc1ccc(C(=O)N/C(=C\c2ccccc2)C(=O)Nc2cccc(C(=O)O)c2)cc1	none (no result: PPC-1+TRAIL kill, STAT3 activator, STAT1 inh, STAT3 inh-1)
O=C(C1CCC1)N1CCc2cc(S(=O)(=O)Nc3ccc4c(c3)OCCO4)ccc21	STAT3 inh-1 65.3 | STAT3 inh-2 50.4 | NFkB inh 2 inactive | STAT1 inh 2 20.6
COC(=O)Oc1ccc(/C=N/NC(=O)CSCc2ccccc2Br)cc1OC	STAT3 inh-1 58 | STAT3 inh-2 66 | NFkB inh 2 inactive | STAT1 inh 2 inactive
CC(OC(=O)c1snc(C(=O)NC2CCCCC2)c1N)C(=O)NC(C)(C)C (stereo not given)	none
O=C(CSc1nnc(-c2ccccc2)o1)Nc1ccccc1F	C8 TRAIL sens 59.0, STAT3 inh-1 45.4 | STAT3 inh-2 inactive | NFkB inh 2 inactive | STAT1 inh 2 inactive | PPC1 cytotox 50.8
Cc1ccc(CN2CCN(Cc3cc4ccccc4o3)CC2CCO)cc1 (stereo not given)	none (no result: PPC-1+TRAIL kill, STAT3 activator, STAT1 inh, STAT3 inh-1)
COc1ccccc1S(=O)(=O)N1CCN(S(=O)(=O)c2ccccc2C#N)CC1	none (no result: PPC-1+TRAIL kill, STAT3 activator, STAT1 inh, STAT3 inh-1)
C/C(N)=C(/C#N)C(=O)COC(=O)c1oc2ccccc2c1COC(C)C	none
COC(=O)C1=CN(Cc2ccc(OC)c(OC)c2)C=C(C(=O)OC)C1c1ccccc1F	none (no result: PPC-1+TRAIL kill, STAT3 activator, STAT1 inh, STAT3 inh-1)
CCOC(=O)C1=C(Cc2ccc(C)cc2)C(=O)c2ccccc2C1=O	STAT3 inh-1 60 (no result: C8 TRAIL sens) | STAT3 inh-2 60 | NFkB inh 2 inactive | STAT1 inh 2 inactive
Cc1nn(C)c(C)c1S(=O)(=O)N1CCCC(C(=O)NC2CCCCC2)C1 (stereo not given)	none
CCCS(=O)(=O)N1CCC(C(=O)NCc2ccc3c(c2)OCO3)CC1	none
CCCCCCCCC[n+]1cccc2c3ccccc3ccc21	C8 TRAIL sens 62.1, STAT3 inh-1 89.6 | STAT3 inh-2 89.2 | NFkB inh 2 56.7 | STAT1 inh 2 32.7 | PPC1 cytotox inactive
Cc1cc2nc(/C=C/c3nc4cc(C)c(C)cc4[nH]3)[nH]c2cc1C	none (no result: STAT3 activator, STAT1 inh, STAT3 inh-1)
CCCCCc1ccc(OCCOCCn2c[n+](C)c3ccccc32)c(CCCCC)c1	STAT3 inh-1 56.1 | STAT3 inh-2 65.9 | NFkB inh 2 15.7 | STAT1 inh 2 22.8
FC(F)(F)c1cccc(Nc2nc(N3CCCC3)nc(N3CCCC3)n2)c1	none
Cc1nc2ccccn2c1C(=O)NC1CCCc2ccccc21 (stereo not given)	STAT3 inh-1 53.3 | STAT3 inh-2 inactive | NFkB inh 2 inactive | STAT1 inh 2 inactive
Cc1ccc(-c2cn(-c3ccccc3)c3[n+]2CCCS3)cc1	STAT3 inh-1 57 | STAT3 inh-2 50 | NFkB inh 2 inactive | STAT1 inh 2 28
Cc1cccc(NC(=O)c2onc3c2CCCC3)n1	C8 TRAIL sens 86, PPC-1+TRAIL kill 81, HSP90 inh 28, STAT3 inh-1 71 | STAT3 inh-2 55 | NFkB inh 2 18 | STAT1 inh 2 inactive
Cc1ccc(-c2cnc3cc(C)nn3c2)cc1	C8 TRAIL sens 68.4, PPC-1+TRAIL kill 55.7, STAT3 inh-1 69.1 | STAT3 inh-2 inactive | NFkB inh 2 inactive | STAT1 inh 2 inactive | PPC1 cytotox 55.7
CN(CCC#N)c1ccc(/C=C(\C#N)c2ccccn2)cc1	C8 TRAIL sens 84, STAT3 inh-1 49 | STAT3 inh-2 inactive | NFkB inh 2 inactive | STAT1 inh 2 inactive
Cc1nc2ccc(-c3nc4ccccc4[nH]3)cc2[nH]1	STAT3 inh-1 45.6 | STAT3 inh-2 inactive | NFkB inh 2 inactive | STAT1 inh 2 inactive | PPC1 cytotox inactive
O=C(Oc1ccc(N2C(=O)CCC2=O)cc1)c1ccccc1Cl	none
Cn1c(=O)c(=O)n(C)c2cc(N3CCCC3)c(NS(=O)(=O)c3ccc(Cl)cc3)cc21	none (no result: PPC-1+TRAIL kill, STAT3 activator, STAT1 inh, STAT3 inh-1)
COc1ccc(NC(=O)c2c(Nc3ccccc3)sc(C(=O)c3ccc(F)cc3)c2N)cc1	STAT3 inh-1 61 | STAT3 inh-2 inactive | NFkB inh 2 35 | STAT1 inh 2 43
O=C(OCc1nnc(-c2ccccc2)o1)c1cccc(S(=O)(=O)N2CCOCC2)c1	none (no result: PPC-1+TRAIL kill, HSP90 inh, STAT3 activator, STAT1 inh, STAT3 inh-1)

Bioassay records from PubChem BioAssay.
